In publication PMC5504481 (Clinical and Translational Science, 2017):
Where “and” joins values, the source holds several entries; their conditions need not be identical. Identical values can stand only once.

Key:
[1] = molecular target: T1, OATP1B1 (Homo sapiens, UniProt Q9Y6L6); type: cell-based; settings: for Transport rate in OATP1B1-transfected cells without rifampin: in 15 min, HEK293
T1 sequence (Q9Y6L6 1-691): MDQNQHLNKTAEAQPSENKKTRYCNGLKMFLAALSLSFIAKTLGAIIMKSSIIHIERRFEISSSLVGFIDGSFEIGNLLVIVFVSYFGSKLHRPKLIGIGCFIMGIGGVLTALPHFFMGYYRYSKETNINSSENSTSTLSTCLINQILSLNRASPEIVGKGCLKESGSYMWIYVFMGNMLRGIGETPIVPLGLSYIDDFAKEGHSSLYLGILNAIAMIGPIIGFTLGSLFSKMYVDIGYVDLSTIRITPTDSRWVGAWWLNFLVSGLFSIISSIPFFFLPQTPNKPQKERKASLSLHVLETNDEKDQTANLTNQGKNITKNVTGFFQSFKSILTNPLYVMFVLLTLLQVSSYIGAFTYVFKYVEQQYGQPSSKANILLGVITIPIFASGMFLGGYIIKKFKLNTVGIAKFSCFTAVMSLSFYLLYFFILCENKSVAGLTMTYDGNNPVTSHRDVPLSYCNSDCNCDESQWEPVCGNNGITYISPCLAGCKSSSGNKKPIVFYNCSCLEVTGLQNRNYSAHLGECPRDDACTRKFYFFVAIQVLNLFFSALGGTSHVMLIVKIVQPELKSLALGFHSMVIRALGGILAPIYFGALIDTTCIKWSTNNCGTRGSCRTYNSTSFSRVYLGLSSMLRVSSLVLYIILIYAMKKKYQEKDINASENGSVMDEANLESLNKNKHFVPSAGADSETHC

[2] = molecular target: T2, Oatp1b2 (Mus musculus, UniProt Q9JJL3); type: cell-based; settings: for Transport rate in Oatp1b2-transfected cells without rifampin: in 15 min, HEK293
T2 sequence (Q9JJL3 1-689): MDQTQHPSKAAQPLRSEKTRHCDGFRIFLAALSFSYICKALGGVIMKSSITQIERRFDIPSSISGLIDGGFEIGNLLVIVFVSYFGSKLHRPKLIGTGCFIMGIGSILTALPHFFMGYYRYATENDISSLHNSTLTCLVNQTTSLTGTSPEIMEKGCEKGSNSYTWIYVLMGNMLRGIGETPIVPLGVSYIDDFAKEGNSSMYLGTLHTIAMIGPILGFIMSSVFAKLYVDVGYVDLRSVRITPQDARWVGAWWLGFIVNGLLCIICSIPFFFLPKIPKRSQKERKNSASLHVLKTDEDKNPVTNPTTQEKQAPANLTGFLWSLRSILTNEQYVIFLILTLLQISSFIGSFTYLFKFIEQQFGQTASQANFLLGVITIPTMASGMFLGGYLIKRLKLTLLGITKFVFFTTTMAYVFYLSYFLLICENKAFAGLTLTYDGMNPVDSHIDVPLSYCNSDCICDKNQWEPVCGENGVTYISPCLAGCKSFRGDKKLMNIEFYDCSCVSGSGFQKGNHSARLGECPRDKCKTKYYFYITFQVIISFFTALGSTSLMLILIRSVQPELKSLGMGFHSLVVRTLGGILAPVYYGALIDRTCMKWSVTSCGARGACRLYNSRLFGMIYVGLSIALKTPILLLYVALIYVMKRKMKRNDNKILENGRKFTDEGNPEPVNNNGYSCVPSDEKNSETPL

[3] = type: in vivo, mice; settings: for Effect of Oatp1b2-deficiency and/or rifampin pretreatment on plasma levels: mice, rifampin 20 mg/kg
Outline: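 Female DBA1/lacJ mice, knockout and age-matched wildtype, n=4 per group, fasted 3 h before and during the study. Rifampin was given i.v. 5 min before sorafenib gavage in Cremophor EL/ethanol (1:1) diluted 1:4 with water. Plasma was sampled at 0.25–7.5 h and liver at 7.5 h. Analytes were measured by LC-MS/MS. Liver was normalized to plasma; geometric means (95% CI) were compared by ANOVA.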

[4] = type: in vivo, human
[5] = oral sorafenib, humans; cited from earlier work
[6] = cited from earlier work
[7] = Adverse events and laboratory tests during the clinical study; type: in vivo, human; settings: patients on sorafenib; rifampin 600 mg x 2, midazolam 2.5 mg i.v.
Outline: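 Sorafenib-treated patients were at steady state (≥14 days on the same dose) with creatinine <1.25×ULN, bilirubin <1.25×ULN, aminotransferases <5×ULN and PT ≤1.5×ULN or INR <1.5 at entry. Rifampin was given fasting the day before and the day of sampling, 1 h before sorafenib. Sorafenib dose changes and CYP3A4-affecting comedication were barred. Adverse events were graded by CTCAE v4.03.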

[8] = molecular target: T1, OATP1B1; experiment: Transcellular; type: cell-based; settings: rifampin 100 μM; SG 1 μM; MDCKII-OATP1B1
[9] = test system: OATP1B1; settings: cited from earlier work
[10] = patients, with versus without rifampin
[11] = rifampin preincubation 30 μM (legend: 20 μM), SG 10 μM, 15 min
[12] = rifampin preincubation 30 μM, E2G 0.1 μM, 15-min incubation

For `C[C@]12CC[C@@H]3c4ccc(O)cc4CC[C@H]3[C@@H]1CC[C@@H]2O[C@@H]1O[C@H](C(=O)O)[C@@H](O)[C@H](O)[C@H]1O` [E2G, estradiol‐17β‐D‐glucuronide], the “Transport rate in OATP1B1-transfected cells without rifampin” value ([1]; E2G 0.1 μM, SG 10 μM) was 4.77 pmol/mg protein and the “Transport rate in Oatp1b2-transfected cells without rifampin” value ([2]; E2G 0.1 μM, SG 10 μM) was 26.73 pmol/mg protein.
With `CNC(=O)c1cc(Oc2ccc(NC(=O)N(c3ccc(Cl)c(C(F)(F)F)c3)[C@@H]3O[C@H](C(=O)O)[C@@H](O)[C@H](O)[C@H]3O)cc2)ccn1` [SG, sorafenib‐β‐D‐glucuronide] the “Transport rate in OATP1B1-transfected cells without rifampin” value ([1]; E2G 0.1 μM, SG 10 μM) was 57.46 pmol/mg protein, the “Transport rate in Oatp1b2-transfected cells without rifampin” value ([2]; E2G 0.1 μM, SG 10 μM) was 770.17 pmol/mg protein and the “Increase in SG AUC0-7.5h with Oatp1b2-deficiency” value ([3]; Oatp1b2(-/-) versus wildtype mice, sorafenib 10 mg/kg oral) was 8 fold. For the same compound, the “Reduction of liver-to-plasma ratio of SG” value ([3]; wildtype mice pretreated with rifampin 20 mg/kg, 7.5 h after sorafenib 10 mg/kg) was ~90%, the “Increase of SG levels by rifampin in humans” value ([4]; humans) was ~2 fold and the “Mean metabolic ratio of SG to sorafenib during rifampin administration” value [4, 10] was “significantly increased”. The “Detection of SG in feces” value [5] was “not detectable” and the “Mean steady-state (trough) concentration (Css)” value ([6]; 16 cancer patients, sorafenib 90 mg/m^2 oral, days 7, 13 and 21) was 954 ng/mL.
For `CNC(=O)c1cc(Oc2ccc(NC(=O)Nc3ccc(Cl)c(C(F)(F)F)c3)cc2)cc[n+]1[O-]` [Sorafenib N-oxide, sorafenib‐N‐oxide], the “Effect of Oatp1b2-deficiency and/or rifampin pretreatment on plasma levels” value ([3]; sorafenib 10 mg/kg oral) was “did not substantially affect” and the “Extent of sorafenib-N-oxide formation between treatment cycles” value [4, 10] was “not different”.
In the case of `CNC(=O)c1cc(Oc2ccc(NC(=O)Nc3ccc(Cl)c(C(F)(F)F)c3)cc2)ccn1` [Sorafenib, sorafenib], the “Effect of Oatp1b2-deficiency and/or rifampin pretreatment on plasma levels” value ([3]; sorafenib 10 mg/kg oral) is given as “did not substantially affect”, the “Fraction of the dose eliminated as oxidative metabolites” value [5] is given as “less than 5%” and the “Fraction of the dose eliminated as sorafenib-β-D-glucuronide (SG)” value [5] is given as 15%. For the same compound, the “Influence of the CYP3A4 inhibitor ketoconazole on PK” value ([6]; healthy male volunteers, single-dose sorafenib) was “no influence”, the “Variation in exposure between patients receiving the same therapeutic regimen” value ([6]; oral sorafenib) was “up to 90%” and the “Decrease in systemic exposure with neomycin” value ([6]; ref Nexavar package insert) was “more than 50%”.
For `COc1ccccc1Oc1c(NS(=O)(=O)c2ccc(C(C)(C)C)cc2)nc(-c2ncccn2)nc1OCCO` [bosentan], the “Change in systemic exposure with extended rifampin exposure” value ([6]; rifampin 600 mg once daily for 6.5 days) is given as “–58%” and the “Change in systemic exposure with acute rifampin exposure” value ([6]; rifampin 600 mg once daily, 1–2 doses) is given as “+500%”.
In the case of `Cc1ncc2n1-c1ccc(Cl)cc1C(c1ccccc1F)=NC2` [midazolam], the “Toxicities attributable to the drug during the clinical study” value [7] was “no toxicities were observed”.
In the case of `CO[C@H]1/C=C/O[C@@]2(C)Oc3c(C)c(O)c4c(O)c(c(/C=N/N5CCN(C)CC5)c(O)c4c3C2=O)NC(=O)/C(C)=C\C=C\[C@H](C)[C@H](O)[C@@H](C)[C@@H](O)[C@@H](C)[C@H](OC(C)=O)[C@@H]1C` [rifampin], the “Reduction of intracellular uptake of SG by OATP1B1” value [1, 11] was 92%, the “Inhibition of E2G uptake by human OATP1B1” value [1, 12] was “strongly inhibited” and the “Reduction of intracellular uptake of SG by Oatp1b2” value [2, 11] was 97%. The “Inhibition of E2G uptake by mouse Oatp1b2” value [2, 12] was “strongly inhibited”, the “Effect of rifampin on OATP1B1-mediated basal-to-apical translocation of SG” value [8] was “diminished” and the “Toxicities attributable to the drug during the clinical study” value [7] was “no toxicities were observed”. The “Plasma Cmax of unbound rifampin” value [6] was ~1.3 μM and 1.1 mg/L and the “Substrate-dependent variation in IC50 values for inhibition of OATP1B1” value [9] was “up to 12 fold”.
